In ChEMBL document CHEMBL1641558, “A novel series of potent and selective EP(4) receptor ligands: facile modulation of agonism and antagonism” (Bioorg Med Chem Lett, 2011):

Target: T1, Prostaglandin E2 receptor EP4 subtype (Homo sapiens, UniProt P35408)
Assay: Antagonist activity at human prostanoid EP4 receptor expressed in HEK293 cells assessed as inhibition of PGE2-induced cAMP accumulation by scintillation proximity assay
Assay type: functional, cell-based
Conditions: not given
In short: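 HEK293 cells expressing EP4 receptors. Antagonism is read as inhibition of PGE2-evoked rise in intracellular cAMP, reported as IC50. Agonism is read as cAMP elevation in the same cells without PGE2, reported as EC50.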

T1 sequence (P35408 whole entry): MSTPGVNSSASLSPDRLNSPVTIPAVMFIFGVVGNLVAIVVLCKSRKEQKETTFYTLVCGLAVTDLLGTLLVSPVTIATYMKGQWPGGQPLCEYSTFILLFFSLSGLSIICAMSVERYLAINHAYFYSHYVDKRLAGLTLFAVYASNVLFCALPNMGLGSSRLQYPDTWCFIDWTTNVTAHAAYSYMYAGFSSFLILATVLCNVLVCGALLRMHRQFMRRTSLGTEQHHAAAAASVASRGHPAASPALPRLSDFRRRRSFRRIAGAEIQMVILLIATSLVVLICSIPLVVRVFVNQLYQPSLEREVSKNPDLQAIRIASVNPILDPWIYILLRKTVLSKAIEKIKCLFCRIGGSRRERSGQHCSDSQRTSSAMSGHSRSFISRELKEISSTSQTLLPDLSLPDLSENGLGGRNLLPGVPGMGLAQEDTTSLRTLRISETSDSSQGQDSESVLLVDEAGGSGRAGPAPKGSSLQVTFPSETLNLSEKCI

| SMILES | IC50 [nM] |
| --- | --- |
| C[C@H](NC(=O)c1cccc2c1N(Cc1cc(Br)cc(Br)c1)CC2)c1ccc(C(=O)O)cc1 | > 10000 |
| C[C@H](NC(=O)c1cccc2c1N(Cc1ccc(OC(F)(F)F)cc1)CC2)c1ccc(C(=O)O)cc1 | 2.8 |
| C[C@H](NC(=O)c1cccc2c1N(Cc1cccc(Cl)c1)CC2)c1ccc(C(=O)O)cc1 | > 10000 |
| C[C@H](NC(=O)c1cccc2c1N(Cc1ccc(C(N)=O)cc1)CC2)c1ccc(C(=O)O)cc1 | 73 |

These reach a lower IC50. Values come first.

| IC50 [nM] | SMILES |
| --- | --- |
| 1.1 | C[C@H](NC(=O)c1cccc2c1N(Cc1ccc(Cl)c(Cl)c1)CC2)c1ccc(C(=O)O)cc1 |
| 2.2 | C[C@H](NC(=O)c1cc(Cl)cc2c1N(Cc1ccc(C(F)(F)F)cc1)CC2)c1ccc(C(=O)O)cc1 |

Tested on: not listed separately
Assay: Bioavailability in rat at 20 mg/kg, po and 5 mg/kg, iv
Assay type: ADME, organism-based
Conditions: in vivo
In short: (§1)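 Rat pharmacokinetics with potassium salts, given 20 mg/kg orally in 0.5% methocel and 5 mg/kg intravenously in 60% PEG 200. Half-life, oral bioavailability and clearance derived from these dosings.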

| bioavailability [%] | SMILES |
| --- | --- |
| 73 | C[C@H](NC(=O)c1cccc2c1N(Cc1ccc(Cl)c(Cl)c1)CC2)c1ccc(C(=O)O)cc1 |
| 65 | C[C@H](NC(=O)c1cccc2c1N(Cc1cccc(Cl)c1)CC2)c1ccc(C(=O)O)cc1 |

Species on record: Homo sapiens
Assay: Selectivity ratio of Ki for human prostanoid EP2 receptor to Ki for human prostanoid EP4
Conditions: not given

| SMILES | Ratio Ki |
| --- | --- |
| C[C@H](NC(=O)c1cccc2c1N(Cc1cc(Br)cc(Br)c1)CC2)c1ccc(C(=O)O)cc1 | 151 |
| C[C@H](NC(=O)c1cccc2c1N(Cc1ccc(OC(F)(F)F)cc1)CC2)c1ccc(C(=O)O)cc1 | 687 |
| C[C@H](NC(=O)c1cccc2c1N(Cc1cccc(Cl)c1)CC2)c1ccc(C(=O)O)cc1 | 595 |
| C[C@H](NC(=O)c1cccc2c1N(Cc1ccc(C(N)=O)cc1)CC2)c1ccc(C(=O)O)cc1 | > 1000 |

The remaining lines, values ahead:

| Ratio Ki | SMILES |
| --- | --- |
| 338 | C[C@H](NC(=O)c1cccc2c1N(Cc1ccc(Cl)c(Cl)c1)CC2)c1ccc(C(=O)O)cc1 |
| 647 | C[C@H](NC(=O)c1cc(Cl)cc2c1N(Cc1ccc(C(F)(F)F)cc1)CC2)c1ccc(C(=O)O)cc1 |

Target: T1, Prostaglandin E2 receptor EP4 subtype
Assay: Agonist activity at human prostanoid EP4 receptor expressed in HEK293 cells assessed as cAMP accumulation by scintillation proximity assay
Conditions: not given

| EC50 [nM] | SMILES |
| --- | --- |
| 0.36 | C[C@H](NC(=O)c1cccc2c1N(Cc1cc(Br)cc(Br)c1)CC2)c1ccc(C(=O)O)cc1 |
| 0.82 | C[C@H](NC(=O)c1cccc2c1N(Cc1cccc(Cl)c1)CC2)c1ccc(C(=O)O)cc1 |

Species on record: Homo sapiens
Assay: Selectivity ratio of Ki for human prostanoid EP3 receptor to Ki for human prostanoid EP4
Conditions: not given

| SMILES | Ratio Ki |
| --- | --- |
| C[C@H](NC(=O)c1cccc2c1N(Cc1cc(Br)cc(Br)c1)CC2)c1ccc(C(=O)O)cc1 | > 1000 |
| C[C@H](NC(=O)c1cccc2c1N(Cc1ccc(OC(F)(F)F)cc1)CC2)c1ccc(C(=O)O)cc1 | > 1000 |
| C[C@H](NC(=O)c1cccc2c1N(Cc1cccc(Cl)c1)CC2)c1ccc(C(=O)O)cc1 | > 1000 |
| C[C@H](NC(=O)c1cccc2c1N(Cc1ccc(C(N)=O)cc1)CC2)c1ccc(C(=O)O)cc1 | > 1000 |

Second part, the molecule after the results:

| Ratio Ki | SMILES |
| --- | --- |
| > 1000 | C[C@H](NC(=O)c1cccc2c1N(Cc1ccc(Cl)c(Cl)c1)CC2)c1ccc(C(=O)O)cc1 |
| > 1000 | C[C@H](NC(=O)c1cc(Cl)cc2c1N(Cc1ccc(C(F)(F)F)cc1)CC2)c1ccc(C(=O)O)cc1 |

Target: T1, Prostaglandin E2 receptor EP4 subtype
Assay: Displacement of [3H]PGE2 from human prostanoid EP4 receptor expressed in HEK293-EBNA cells after 60 mins by scintillation counting
Assay type: cell-based
Conditions: not given

| SMILES | Ki [nM] |
| --- | --- |
| C[C@H](NC(=O)c1cccc2c1N(Cc1cc(Br)cc(Br)c1)CC2)c1ccc(C(=O)O)cc1 | 0.33 |
| C[C@H](NC(=O)c1cccc2c1N(Cc1ccc(OC(F)(F)F)cc1)CC2)c1ccc(C(=O)O)cc1 | 1.5 |
| C[C@H](NC(=O)c1cccc2c1N(Cc1cccc(Cl)c1)CC2)c1ccc(C(=O)O)cc1 | 0.44 |
| C[C@H](NC(=O)c1cccc2c1N(Cc1ccc(C(N)=O)cc1)CC2)c1ccc(C(=O)O)cc1 | 30 |

More lines, now with the values ahead:

| Ki [nM] | SMILES |
| --- | --- |
| 0.34 | C[C@H](NC(=O)c1cccc2c1N(Cc1ccc(Cl)c(Cl)c1)CC2)c1ccc(C(=O)O)cc1 |
| 0.4 | C[C@H](NC(=O)c1cc(Cl)cc2c1N(Cc1ccc(C(F)(F)F)cc1)CC2)c1ccc(C(=O)O)cc1 |

Species on record: Homo sapiens
Assay: Selectivity ratio of Ki for human prostanoid EP1 receptor to Ki for human prostanoid EP4
Conditions: not given

| SMILES | Ratio Ki |
| --- | --- |
| C[C@H](NC(=O)c1cccc2c1N(Cc1cc(Br)cc(Br)c1)CC2)c1ccc(C(=O)O)cc1 | > 1000 |
| C[C@H](NC(=O)c1cccc2c1N(Cc1ccc(OC(F)(F)F)cc1)CC2)c1ccc(C(=O)O)cc1 | > 1000 |
| C[C@H](NC(=O)c1cccc2c1N(Cc1cccc(Cl)c1)CC2)c1ccc(C(=O)O)cc1 | > 1000 |
| C[C@H](NC(=O)c1cccc2c1N(Cc1ccc(C(N)=O)cc1)CC2)c1ccc(C(=O)O)cc1 | > 1000 |

Other lines, results leading:

| Ratio Ki | SMILES |
| --- | --- |
| > 1000 | C[C@H](NC(=O)c1cccc2c1N(Cc1ccc(Cl)c(Cl)c1)CC2)c1ccc(C(=O)O)cc1 |
| > 1000 | C[C@H](NC(=O)c1cc(Cl)cc2c1N(Cc1ccc(C(F)(F)F)cc1)CC2)c1ccc(C(=O)O)cc1 |

Species on record: Homo sapiens
Assay: Selectivity ratio of Ki for human prostanoid FP receptor to Ki for human prostanoid EP4
Conditions: not given

| SMILES | Ratio Ki |
| --- | --- |
| C[C@H](NC(=O)c1cccc2c1N(Cc1cc(Br)cc(Br)c1)CC2)c1ccc(C(=O)O)cc1 | > 1000 |
| C[C@H](NC(=O)c1cccc2c1N(Cc1ccc(OC(F)(F)F)cc1)CC2)c1ccc(C(=O)O)cc1 | > 1000 |
| C[C@H](NC(=O)c1cccc2c1N(Cc1cccc(Cl)c1)CC2)c1ccc(C(=O)O)cc1 | > 1000 |
| C[C@H](NC(=O)c1cccc2c1N(Cc1ccc(C(N)=O)cc1)CC2)c1ccc(C(=O)O)cc1 | > 1000 |

Further lines, results first:

| Ratio Ki | SMILES |
| --- | --- |
| > 1000 | C[C@H](NC(=O)c1cccc2c1N(Cc1ccc(Cl)c(Cl)c1)CC2)c1ccc(C(=O)O)cc1 |
| > 1000 | C[C@H](NC(=O)c1cc(Cl)cc2c1N(Cc1ccc(C(F)(F)F)cc1)CC2)c1ccc(C(=O)O)cc1 |

Tested on: not listed separately
Assay: Clearance in rat at 20 mg/kg, po and 5 mg/kg, iv
Assay type: ADME, organism-based
Conditions: in vivo
In short: as §1

| clearance [mL/min/kg] | SMILES |
| --- | --- |
| 12 | C[C@H](NC(=O)c1cccc2c1N(Cc1ccc(Cl)c(Cl)c1)CC2)c1ccc(C(=O)O)cc1 |
| 26 | C[C@H](NC(=O)c1cccc2c1N(Cc1cccc(Cl)c1)CC2)c1ccc(C(=O)O)cc1 |

Species on record: Homo sapiens
Assay: Selectivity ratio of Ki for human prostanoid TP receptor to Ki for human prostanoid EP4
Conditions: not given

| SMILES | Ratio Ki |
| --- | --- |
| C[C@H](NC(=O)c1cccc2c1N(Cc1cc(Br)cc(Br)c1)CC2)c1ccc(C(=O)O)cc1 | > 1000 |
| C[C@H](NC(=O)c1cccc2c1N(Cc1ccc(OC(F)(F)F)cc1)CC2)c1ccc(C(=O)O)cc1 | > 1000 |
| C[C@H](NC(=O)c1cccc2c1N(Cc1cccc(Cl)c1)CC2)c1ccc(C(=O)O)cc1 | > 1000 |
| C[C@H](NC(=O)c1cccc2c1N(Cc1ccc(C(N)=O)cc1)CC2)c1ccc(C(=O)O)cc1 | > 1000 |

The next lines start with the values.

| Ratio Ki | SMILES |
| --- | --- |
| > 1000 | C[C@H](NC(=O)c1cccc2c1N(Cc1ccc(Cl)c(Cl)c1)CC2)c1ccc(C(=O)O)cc1 |
| > 1000 | C[C@H](NC(=O)c1cc(Cl)cc2c1N(Cc1ccc(C(F)(F)F)cc1)CC2)c1ccc(C(=O)O)cc1 |

Species on record: Homo sapiens
Assay: Selectivity ratio of Ki for human prostanoid DP receptor to Ki for human prostanoid EP4
Conditions: not given

| SMILES | Ratio Ki |
| --- | --- |
| C[C@H](NC(=O)c1cccc2c1N(Cc1cc(Br)cc(Br)c1)CC2)c1ccc(C(=O)O)cc1 | 209 |
| C[C@H](NC(=O)c1cccc2c1N(Cc1ccc(OC(F)(F)F)cc1)CC2)c1ccc(C(=O)O)cc1 | 880 |
| C[C@H](NC(=O)c1cccc2c1N(Cc1cccc(Cl)c1)CC2)c1ccc(C(=O)O)cc1 | > 1000 |
| C[C@H](NC(=O)c1cccc2c1N(Cc1ccc(C(N)=O)cc1)CC2)c1ccc(C(=O)O)cc1 | > 1000 |

Results, then the molecule that gave them:

| Ratio Ki | SMILES |
| --- | --- |
| 241 | C[C@H](NC(=O)c1cccc2c1N(Cc1ccc(Cl)c(Cl)c1)CC2)c1ccc(C(=O)O)cc1 |
| 670 | C[C@H](NC(=O)c1cc(Cl)cc2c1N(Cc1ccc(C(F)(F)F)cc1)CC2)c1ccc(C(=O)O)cc1 |

Tested on: not listed separately
Assay: Half life in rat at 20 mg/kg, po and 5 mg/kg, iv
Assay type: ADME, organism-based
Conditions: in vivo
In short: as §1

| half-life [h] | SMILES |
| --- | --- |
| 4.8 | C[C@H](NC(=O)c1cccc2c1N(Cc1ccc(Cl)c(Cl)c1)CC2)c1ccc(C(=O)O)cc1 |
| 4.4 | C[C@H](NC(=O)c1cccc2c1N(Cc1cccc(Cl)c1)CC2)c1ccc(C(=O)O)cc1 |

Species on record: Homo sapiens
Assay: Selectivity ratio of Ki for human prostanoid IP receptor to Ki for human prostanoid EP4
Conditions: not given

| SMILES | Ratio Ki |
| --- | --- |
| C[C@H](NC(=O)c1cccc2c1N(Cc1cc(Br)cc(Br)c1)CC2)c1ccc(C(=O)O)cc1 | > 1000 |
| C[C@H](NC(=O)c1cccc2c1N(Cc1ccc(OC(F)(F)F)cc1)CC2)c1ccc(C(=O)O)cc1 | > 1000 |
| C[C@H](NC(=O)c1cccc2c1N(Cc1cccc(Cl)c1)CC2)c1ccc(C(=O)O)cc1 | > 1000 |
| C[C@H](NC(=O)c1cccc2c1N(Cc1ccc(C(N)=O)cc1)CC2)c1ccc(C(=O)O)cc1 | > 1000 |

Next, values leading:

| Ratio Ki | SMILES |
| --- | --- |
| > 1000 | C[C@H](NC(=O)c1cccc2c1N(Cc1ccc(Cl)c(Cl)c1)CC2)c1ccc(C(=O)O)cc1 |
| > 1000 | C[C@H](NC(=O)c1cc(Cl)cc2c1N(Cc1ccc(C(F)(F)F)cc1)CC2)c1ccc(C(=O)O)cc1 |
